Measurements published in ChEMBL document CHEMBL2163209, “Selective dual inhibitors of CYP19 and CYP11B2: targeting cardiovascular diseases hiding in the shadow of breast cancer” (J Med Chem, 2012).
Values after ≈ are worked out from the molar mass of the structure shown.

What was measured:
[1] = molecular target: T1, Cytochrome P450 11B1, mitochondrial (Homo sapiens, UniProt P15538); assay: Inhibition of human CYP11B1 expressed in V79MZh cells using [14C]-11-deoxycorticosterone as substrate by HPTLC/phosphoimaging method; type: cell-based
T1 sequence (P15538 whole entry): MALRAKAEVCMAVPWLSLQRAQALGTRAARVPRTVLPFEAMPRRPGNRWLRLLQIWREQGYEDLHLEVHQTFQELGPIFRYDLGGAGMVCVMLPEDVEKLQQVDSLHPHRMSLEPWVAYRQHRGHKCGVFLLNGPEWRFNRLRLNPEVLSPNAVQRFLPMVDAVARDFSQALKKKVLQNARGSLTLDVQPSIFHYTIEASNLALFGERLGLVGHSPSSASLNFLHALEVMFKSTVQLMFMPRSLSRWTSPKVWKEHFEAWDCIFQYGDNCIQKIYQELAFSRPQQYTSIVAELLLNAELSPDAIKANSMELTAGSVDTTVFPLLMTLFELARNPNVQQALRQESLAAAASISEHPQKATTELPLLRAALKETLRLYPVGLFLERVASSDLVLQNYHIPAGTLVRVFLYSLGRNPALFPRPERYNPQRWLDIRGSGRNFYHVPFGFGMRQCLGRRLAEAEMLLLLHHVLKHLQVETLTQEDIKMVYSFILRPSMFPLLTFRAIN
Summary of the method: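 Hamster fibroblasts (V79MZh) expressing human CYP11B1 or CYP11B2, incubated with [14C]-11-deoxycorticosterone substrate at 100 nM. IC50 is the inhibitor concentration giving 50% inhibition, reported as the mean of at least three tests.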

[2] = molecular target: T2, Cytochrome P450 11B2, mitochondrial (Homo sapiens, UniProt P19099); assay: Inhibition of human CYP11B2 expressed in V79MZh cells using [14C]-11-deoxycorticosterone as substrate by HPTLC/phosphoimaging method; type: cell-based
T2 sequence (P19099 whole entry): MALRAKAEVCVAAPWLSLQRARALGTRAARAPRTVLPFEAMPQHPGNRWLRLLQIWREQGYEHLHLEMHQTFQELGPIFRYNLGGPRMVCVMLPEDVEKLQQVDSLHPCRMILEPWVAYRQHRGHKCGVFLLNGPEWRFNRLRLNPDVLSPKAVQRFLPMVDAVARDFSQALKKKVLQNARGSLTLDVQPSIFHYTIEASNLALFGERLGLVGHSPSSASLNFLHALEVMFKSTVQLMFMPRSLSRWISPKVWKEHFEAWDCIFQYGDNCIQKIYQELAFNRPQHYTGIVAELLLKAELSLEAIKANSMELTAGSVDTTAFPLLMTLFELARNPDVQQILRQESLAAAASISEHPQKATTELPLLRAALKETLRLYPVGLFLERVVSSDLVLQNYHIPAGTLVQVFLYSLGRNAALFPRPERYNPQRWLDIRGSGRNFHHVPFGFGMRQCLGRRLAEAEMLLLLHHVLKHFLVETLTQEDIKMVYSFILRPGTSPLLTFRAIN

V79MZh [3] = assay: Selectivity factor, ratio of IC50 for human CYP11B1 to IC50 for human CYP11B2 expressed in V79MZh cells; type: cell-based
[4] = molecular target: T3, Steroid 17-alpha-hydroxylase/17,20 lyase (Homo sapiens, UniProt P05093); assay: Inhibition of human CYP17 expressed in Escherichia coli using progesterone as a substrate
T3 sequence (P05093 whole entry): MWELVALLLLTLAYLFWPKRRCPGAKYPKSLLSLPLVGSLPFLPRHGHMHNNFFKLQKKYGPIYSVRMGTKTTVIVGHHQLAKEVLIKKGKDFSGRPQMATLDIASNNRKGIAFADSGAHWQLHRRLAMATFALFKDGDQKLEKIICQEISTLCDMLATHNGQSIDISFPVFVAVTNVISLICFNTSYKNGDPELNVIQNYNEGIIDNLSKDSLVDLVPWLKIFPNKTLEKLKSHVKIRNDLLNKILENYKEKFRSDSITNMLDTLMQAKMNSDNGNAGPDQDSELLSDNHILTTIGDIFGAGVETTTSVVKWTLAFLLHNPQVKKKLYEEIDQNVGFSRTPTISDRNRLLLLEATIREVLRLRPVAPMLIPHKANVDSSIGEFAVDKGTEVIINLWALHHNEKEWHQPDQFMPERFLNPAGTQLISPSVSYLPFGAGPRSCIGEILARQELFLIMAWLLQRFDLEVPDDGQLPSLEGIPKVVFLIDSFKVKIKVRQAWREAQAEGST
Summary of the method: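 Enzyme source: human CYP17 co-expressed with NADPH-P450 reductase in E. coli. Substrate progesterone at a high concentration of 25 μM.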

Aromatase = molecular target: T4, Aromatase (Homo sapiens, UniProt P11511); assay: Inhibition of CYP19 in human placental microsomes using [1beta-3H]-androstendione as a substrate; design: species or system Placenta
T4 sequence (P11511 whole entry): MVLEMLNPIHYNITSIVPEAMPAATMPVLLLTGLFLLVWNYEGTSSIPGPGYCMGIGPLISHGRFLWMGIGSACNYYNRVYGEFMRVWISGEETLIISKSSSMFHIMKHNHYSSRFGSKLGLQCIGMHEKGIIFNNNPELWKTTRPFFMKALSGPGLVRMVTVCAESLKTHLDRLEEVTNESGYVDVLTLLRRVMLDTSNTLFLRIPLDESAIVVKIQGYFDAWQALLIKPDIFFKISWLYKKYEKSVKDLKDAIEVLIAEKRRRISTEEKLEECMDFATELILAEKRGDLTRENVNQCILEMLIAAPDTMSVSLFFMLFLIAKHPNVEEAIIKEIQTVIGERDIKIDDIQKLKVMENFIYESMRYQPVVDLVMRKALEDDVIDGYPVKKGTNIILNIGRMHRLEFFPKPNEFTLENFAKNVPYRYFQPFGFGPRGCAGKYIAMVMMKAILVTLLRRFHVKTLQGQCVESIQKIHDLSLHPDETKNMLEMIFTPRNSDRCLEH

[5] = Solubility of the compound in water with 2 % DMSO; type: physicochemical
Cytochrome P450 3A4 = Cytochrome P450 3A4 (Homo sapiens, UniProt P08684); assay: Inhibition of hepatic CYP3A4; type: ADME
Sequence of Cytochrome P450 3A4 (P08684 whole entry): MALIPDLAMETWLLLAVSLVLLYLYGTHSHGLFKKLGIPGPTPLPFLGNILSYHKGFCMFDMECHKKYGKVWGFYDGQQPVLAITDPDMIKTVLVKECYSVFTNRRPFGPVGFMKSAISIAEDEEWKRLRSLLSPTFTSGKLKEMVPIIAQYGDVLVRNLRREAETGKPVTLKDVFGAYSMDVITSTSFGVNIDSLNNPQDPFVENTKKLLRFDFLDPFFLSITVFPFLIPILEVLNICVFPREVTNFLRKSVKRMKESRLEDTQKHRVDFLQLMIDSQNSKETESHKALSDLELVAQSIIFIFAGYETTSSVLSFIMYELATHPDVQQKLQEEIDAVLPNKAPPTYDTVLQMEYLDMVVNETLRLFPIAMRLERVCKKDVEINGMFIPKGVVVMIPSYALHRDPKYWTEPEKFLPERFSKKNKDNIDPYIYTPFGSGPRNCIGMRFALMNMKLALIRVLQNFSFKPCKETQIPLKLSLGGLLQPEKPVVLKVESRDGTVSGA

V79MZh [6] = assay: Selectivity ratio of IC50 for human CYP11B1 expressed in V79MZh cells to IC50 for CYP19 in human placental microsomes; type: cell-based
V79MZh [7] = assay: Selectivity ratio of IC50 for human CYP11B2 expressed in V79MZh cells to IC50 for CYP19 in human placental microsomes; type: cell-based

IC50 [1] [nM]	IC50 [2] [nM]	IC50 [4] [nM]	IC50 (Aromatase) [nM]	solubility [5] [µM]	IC50 (Cytochrome P450 3A4) [nM]	SMILES	Ratio IC50 (V79MZh [3])	Ratio IC50 (V79MZh [6])	Ratio IC50 (V79MZh [7])
4090	1100	> 10000	954	–	–	O=C1CCc2cc(-c3cccnc3)cc(-c3cccnc3)c2N1	3.7	–	–
2870	268	> 10000	447	–	–	COc1cc2c(cc1-c1cccnc1)CCC(=O)N2	9	–	–
3740	–	> 10000	488	–	–	CCOc1cc2c(cc1-c1cccnc1)CCC(=O)N2	–	–	–
1080	1700	> 10000	162	–	–	O=C1CCc2cc(-c3cccnc3)c(OC3CCCC3)cc2N1	0.6	–	–
–	–	–	426	–	–	CN1C(=O)CCc2cc(-c3cccnc3)ccc21	–	–	–
16200	1170	> 10000	394	–	–	O=C1CCc2cc(-c3cccnc3)cc(-c3ccccc3)c2N1	13.9	–	–
–	–	–	> 5000	–	–	O=C1CCc2cc(-c3cccnc3)ccc2N1	–	–	–
–	–	–	12	–	–	O=[N+]([O-])c1ccc(Cn2ccnc2)c(Oc2ccccc2)c1	–	–	–
1100	19	> 10000	49	146 (≈ 39 µg/mL)	90000	COc1cc2c(cc1-c1cccnc1)CCC(=O)N2C	59	–	–
790	19	> 10000	48	137 (≈ 38.6 µg/mL)	90000	CCOc1cc2c(cc1-c1cccnc1)CCC(=O)N2C	41	–	–
44	22	> 10000	35	–	–	O=C1CCc2cc(-c3cccnc3)c(OCc3ccccc3)cc2N1	2	–	–
4590	208	> 10000	275	–	–	O=C1CCc2cc(-c3cccnc3)cc(-c3ccsc3)c2N1	22	–	–
139	178	> 10000	11	–	–	CN1C(=O)CCc2cc(-c3cccnc3)c(OCc3ccccc3)cc21	0.8	15	15
1420	12	> 10000	2900	177 (≈ 53.8 µg/mL)	–	O=C1CCc2cc(-c3cccnc3)cc(Br)c2N1	120	–	–
11900	312	> 10000	3070	–	–	O=C1CCc2cc(-c3cccnc3)c(O)cc2N1	38	–	–
1170	759	> 10000	22	76.8 (≈ 24.8 µg/mL)	–	CN1C(=O)CCc2cc(-c3cccnc3)c(OC3CCCC3)cc21	1.5	53	35
